# From ChEMBL document CHEMBL4014346, “Lead Optimization Generates CYP11B1 Inhibitors of Pyridylmethyl Isoxazole Type with Improved Pharmacological Profile for the Treatment of Cushing's Disease” (J Med Chem, 2017)
# How the values were obtained:
# [1] = biological target: T1, Cytochrome P450 11B1, mitochondrial (Homo sapiens, UniProt P15538); assay: Inhibition of human CYP11B1 expressed in hamster V79MZ cells using [1,2-3H]-11-deoxycorticosterone as substrate after 6 hrs by HPLC analysis; format: cell-based
# T1 sequence (P15538 whole entry): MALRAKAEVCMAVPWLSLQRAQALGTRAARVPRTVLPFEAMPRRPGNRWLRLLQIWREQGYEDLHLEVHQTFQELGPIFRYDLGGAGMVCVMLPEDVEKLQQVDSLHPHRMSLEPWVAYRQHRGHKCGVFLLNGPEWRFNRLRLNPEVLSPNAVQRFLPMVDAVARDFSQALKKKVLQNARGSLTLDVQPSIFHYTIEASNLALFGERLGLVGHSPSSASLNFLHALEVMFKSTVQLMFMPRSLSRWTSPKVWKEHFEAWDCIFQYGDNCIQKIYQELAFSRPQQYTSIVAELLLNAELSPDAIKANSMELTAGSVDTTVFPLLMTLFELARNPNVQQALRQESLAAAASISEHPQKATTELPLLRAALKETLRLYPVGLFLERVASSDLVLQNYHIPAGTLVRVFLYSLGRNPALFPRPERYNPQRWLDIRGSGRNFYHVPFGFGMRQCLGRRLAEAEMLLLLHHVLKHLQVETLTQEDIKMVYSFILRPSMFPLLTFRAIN
# Outline: (§1)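 V79MZ cells expressing recombinant human CYP11B1 or CYP11B2, or rat CYP11B1, incubated with [1,2-³H]-11-deoxycorticosterone (100 nM) and inhibitor over a range of concentrations; ketoconazole as reference.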
# [2] = biological target: T2, Cytochrome P450 11B2, mitochondrial (Homo sapiens, UniProt P19099); assay: Inhibition of human CYP11B2 expressed in hamster V79MZ cells using [1,2-3H]-11-deoxycorticosterone as substrate after 6 hrs by HPLC analysis; format: ADME, cell-based; outline: as §1
# T2 sequence (P19099 whole entry): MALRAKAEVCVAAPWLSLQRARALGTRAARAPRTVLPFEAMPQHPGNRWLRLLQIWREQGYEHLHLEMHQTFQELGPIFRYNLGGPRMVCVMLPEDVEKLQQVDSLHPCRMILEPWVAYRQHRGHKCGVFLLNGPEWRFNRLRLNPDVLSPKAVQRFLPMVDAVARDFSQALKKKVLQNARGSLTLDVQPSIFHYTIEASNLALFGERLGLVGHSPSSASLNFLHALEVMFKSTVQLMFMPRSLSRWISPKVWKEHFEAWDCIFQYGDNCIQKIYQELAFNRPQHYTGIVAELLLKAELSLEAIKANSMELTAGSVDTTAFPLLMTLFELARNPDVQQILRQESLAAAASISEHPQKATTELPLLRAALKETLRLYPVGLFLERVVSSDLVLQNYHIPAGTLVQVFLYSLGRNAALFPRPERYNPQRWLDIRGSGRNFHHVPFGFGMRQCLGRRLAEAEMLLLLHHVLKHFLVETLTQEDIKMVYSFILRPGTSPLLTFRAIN
# [3] = Selectivity ratio of IC50 for human CYP11B2 expressed in hamster V79MZ cells to IC50 for human CYP11B1 expressed in hamster V79MZ cells; outline: as §1
# [4] = Half life in rat liver S9 fractions at 1 uM in presence of NADPH/UDPGA by LC-MS/MS analysis; format: ADME, tissue-based
# Outline: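 Samples taken at 0, 5, 15 and 60 min, stopped with cold acetonitrile containing internal standard. Remaining parent measured by LC-MS/MS.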
# [5] = biological target: T3, Cytochrome P450 11B1, mitochondrial (Rattus norvegicus, UniProt P15393); assay: Inhibition of CYP11B1 in Sprague-Dawley rat adrenal tissue using 11-deoxycorticosterone as substrate after 4 hrs by SPA
# T3 sequence (P15393 whole entry): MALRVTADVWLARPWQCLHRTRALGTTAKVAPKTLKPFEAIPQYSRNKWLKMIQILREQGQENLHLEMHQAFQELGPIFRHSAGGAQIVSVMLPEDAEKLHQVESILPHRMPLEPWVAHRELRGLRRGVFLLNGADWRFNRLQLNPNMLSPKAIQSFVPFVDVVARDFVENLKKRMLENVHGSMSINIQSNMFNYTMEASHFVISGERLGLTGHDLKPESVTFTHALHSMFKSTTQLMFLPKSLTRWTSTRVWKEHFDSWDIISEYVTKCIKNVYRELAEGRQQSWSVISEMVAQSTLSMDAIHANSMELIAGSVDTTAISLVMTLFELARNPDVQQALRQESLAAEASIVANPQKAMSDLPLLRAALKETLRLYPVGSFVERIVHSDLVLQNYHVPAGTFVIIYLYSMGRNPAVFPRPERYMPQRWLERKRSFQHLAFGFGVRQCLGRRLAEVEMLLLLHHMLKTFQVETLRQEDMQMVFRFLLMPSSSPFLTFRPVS
SMILES,IC50 [1] [nM],IC50 [2] [nM],half-life at 1 µM [4] [min],IC50 [5] [µM],Ratio IC50 [3]
Cc1cncc(Cc2csnc2-c2ccccc2)c1,48,152,,,3
Cc1cncc(Cc2ccc(S(=O)(=O)c3ccccc3)nc2)c1,20,173,,,9
Cn1c(Cn2ccnc2)cnc1-c1ccccc1,516,507,,,1
c1ccc(-c2ncc(Cn3ccnc3)[se]2)cc1,104,657,,,6
c1ccc(-c2ncc(Cn3ccnc3)o2)cc1,150,520,,,4
Cc1cncc(Cc2ccc(-c3ccnn3C)nc2)c1,16,97,,,6
Cc1cncc(Cc2ccc(N3CCOCC3)nc2)c1,22,90,,,4
Cc1cncc(Cc2cc(-c3ccccc3)n[nH]2)c1,137,586,,,4
c1ccc(-c2cc(Cn3ccnc3)on2)cc1,148,1300,,,9
Cc1cncc(Cc2cnc(-c3ccccc3)o2)c1,14,116,,,8
c1ccc(-c2nscc2Cn2ccnc2)cc1,57,174,,,3
Cn1nc(-c2ccccc2)cc1Cn1ccnc1,58,215,,,4
c1ccc(-c2ncc(Cn3ccnc3)s2)cc1,62,459,,,7
Cc1cncc(Cc2ccc(-c3cnn(C)c3)nc2)c1,42,182,,,4
CC(C)(C(=O)c1cccnc1)c1cccnc1 [METYRAPONE],,,12,5,

# The remaining compounds from weak to strong by IC50 [1], led by results:
IC50 [1] [nM],IC50 [2] [nM],half-life at 1 µM [4] [min],IC50 [5] [µM],SMILES,Ratio IC50 [3]
14,120,,,c1ccc(-c2cc(Cn3ccnc3)sn2)cc1,9
9,24,,,Cc1cncc(Cc2cnc(-c3ccccc3)s2)c1,3
5,30,,,Cc1cncc(Cc2ccc(Sc3ccccc3)nc2)c1,6
4,32,,,Cc1cncc(Cc2ccc(NC3CC3)nc2)c1,8
4,28,,,Cc1cncc(Cc2ccc(-c3ccoc3)nc2)c1,7
3,27,,,Cc1cncc(Cc2ccc(-c3ccccc3F)nc2)c1,9
3,24,,,Cc1cncc(Cc2ccc(Sc3ccccc3F)nc2)c1,8
2,17,,,Cc1cncc(Cc2ccc(S(=O)(=O)c3ccccc3F)nc2)c1,9
2,16,,,Cc1cncc(Cc2ccc(-c3cccc(NS(C)(=O)=O)c3)nc2)c1,8
1,6,,,Cc1cncc(Cc2cc(-c3ccccc3)nn2C)c1,6
1,8,,,Cc1cncc(Cc2cc(-c3ccccc3)ns2)c1,8
